High-throughput results (PubChem BioAssay)
The list is not random: actives were taken first. Their share in the collection is about 1.8%.
APOBEC3G inh: APOBEC3G DNA deaminase inhibitors, primary screen, biochemical, fluorescence, single-stranded DNA substrate, uHTS. 0.28% of 330,000 active. inhibition, % at 20 µM. recombinant A3G, ssDNA deamination FAM/TAMRA fluorescence;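 active = inhibition of at least 40% at 20 µM, with no more than 30% in the related APOBEC3A deaminase screen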;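 also: plate controls were DMSO wells with A3G for no effect and wells lacking A3G enzyme for full effect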
Target sequence (Q9HC16 whole entry, looked up): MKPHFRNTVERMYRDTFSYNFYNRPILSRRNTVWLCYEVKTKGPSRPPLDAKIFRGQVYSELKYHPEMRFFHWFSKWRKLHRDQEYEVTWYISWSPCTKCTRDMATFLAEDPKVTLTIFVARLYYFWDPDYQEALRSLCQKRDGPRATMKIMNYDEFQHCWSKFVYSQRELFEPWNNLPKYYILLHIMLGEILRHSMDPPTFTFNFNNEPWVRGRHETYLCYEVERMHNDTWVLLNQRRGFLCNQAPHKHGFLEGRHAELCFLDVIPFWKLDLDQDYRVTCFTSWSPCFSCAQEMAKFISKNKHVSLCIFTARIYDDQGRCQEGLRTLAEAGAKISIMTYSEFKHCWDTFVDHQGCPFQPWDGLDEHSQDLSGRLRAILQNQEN
APOBEC3A inh: APOBEC3A ssDNA deaminase inhibitors, primary screen, selectivity assay for APOBEC3G inhibitor project, biochemical, FAM/TAMRA oligo cleavage fluorescence; DNA dC->dU-editing enzyme APOBEC-3A (Homo sapiens), P31941; recombinant A3A, FAM/TAMRA ssDNA deamination fluorescence; inhibition, % at 20 µM; 0.41% of 330,000 active; AID 493011, 2011;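 active = at least 40% inhibition at 20 µM here, with at most 30% in a related deaminase screen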;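 also: plate controls were A3A with DMSO for no effect and wells lacking A3A enzyme for full effect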
Tb MetRS inh: T. brucei MetRS inhibitors, primary screen, biochemical, luminescence | AID 624268, 2012 | inhibition, % at 11.9 µM | purified T. brucei MetRS, ATP depletion, Kinase-Glo luminescence | methionyl-tRNA synthetase (Trypanosoma brucei brucei) | 0.4% of 360,000 active;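 active = inhibition above a per-plate cutoff of the control wells' mean inhibition plus 3 SD, cut at about 5.5% in these data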;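 also: 0% = DMSO wells median and 100% = median of wells with control inhibitor compound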
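Test system – parasite MetRS enzyme · Reagent – substrates ATP, L-methionine and bulk Escherichia coli tRNA · Doses – 11.9 µM compound single dose, 0.9% DMSO · Times – 15 min enzyme-compound preincubation, 2 h reaction, 10 min detection, 25 °C · Signal – Kinase-Glo luminescence, ATP depletion format · Controls – DMSO-only wells as low control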
PHOSPHO1 block: PubChem AID 1565; Phosphoethanolamine/phosphocholine phosphatase (Homo sapiens), Q8TCT1; 1.1% of 290,000 active; inhibition, % at 13.3 µM; recombinant PHOSPHO1, absorbance phosphatase assay; in the data active = inhibition above about 60%
Target sequence (Q8TCT1 whole entry, looked up): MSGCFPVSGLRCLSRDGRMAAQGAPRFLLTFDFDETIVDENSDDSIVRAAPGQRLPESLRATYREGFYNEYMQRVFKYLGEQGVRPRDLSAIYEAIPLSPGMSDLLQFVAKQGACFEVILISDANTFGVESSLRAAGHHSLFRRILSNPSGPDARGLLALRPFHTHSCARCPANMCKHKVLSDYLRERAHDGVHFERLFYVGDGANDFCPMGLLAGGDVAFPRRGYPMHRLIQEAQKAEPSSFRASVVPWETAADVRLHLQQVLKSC
pCIP destab: p/CIP-EGFP fusion destabilizers, primary screen, fluorescence, F442A cells. Q05BA5. 16 h. decrease of EGFP signal, % at 10 µM. 0.01% of 290,000 active. AID 1984, 2009;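 active = EGFP signal decrease of at least 30% at 10 µM or well 3 SD below plate mean, unless failing retest; inactive = the rest, including hits failing retest or dose response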
Active calls of the source: *; . = no result given.

SMILES | APOBEC3G inh | APOBEC3A inh | Tb MetRS inh | PHOSPHO1 block | pCIP destab
O=C(Nc1cc(S(=O)(=O)N2CCOCC2)ccc1O)c1ccc(S(=O)(=O)N2CCCCC2)cc1 | -5 | 0 | 0 | . | .
CCCCCCCCN1C(=O)[C@H](CC(=O)NCCc2ccccc2OC)C[C@@]2(C(=O)OC)CCCCC=C12 | . | . | -1 | . | .
CC(=O)Nc1ccc2c(CSc3nnc(N)s3)cc(=O)oc2c1 | -10 | -31 | -1 | 69* | -19
Cc1ccc(C(=O)Nc2nc3n(n2)C(c2ccccc2)CC(=O)N3)cc1 (stereo not given) | -5 | -3 | 0 | 42 | -10
CCOC(=O)c1c(C)[nH]c(C(=O)OCC(=O)Nc2sccc2C(N)=O)c1C | -5 | -1 | 0 | . | .
CCCCC(=O)Nc1nc(C)c(-c2csc(Nc3cc(OC)ccc3OC)n2)s1 | -7 | -3 | 0 | 70* | 10
COc1ccc(NC(=O)C2CC(=O)N=C(N)S2)cc1 (stereo not given) | -7 | -2 | 0 | 33 | -11
Cc1ccc(OCC(=O)NC(=S)Nc2ccc(Br)c(C)n2)cc1 | -5 | -5 | -1 | 84* | 2
Cc1ccc(C)c(Nc2nc3nonc3nc2N2CCOCC2)c1 | -7 | -2 | 0 | 61* | 3
O=C(c1cc(COc2cccc3cnccc23)on1)N1CCCC(CCCO)C1 (stereo not given) | -1 | 3 | 0 | 63* | -15
N#Cc1cccc(NC(=O)Cc2ccccc2)c1 | -6 | 1 | 0 | 62* | 8
O=c1[nH]c2cnn(-c3ccccc3)c2c(=O)n1O | . | . | 0 | . | .
O=C(O)CCCC(=O)Nc1ccc(Br)cc1 | -5 | -3 | -1 | 6 | 7
CN(C(=S)SCc1ccccc1)C1CCS(=O)(=O)C1 (stereo not given) | -2 | -1 | -1 | 47 | -8
Cc1ccc(-n2c(C)cc(/C=c3/sc4nc5ccccc5n4c3=O)c2C)cc1 | -6 | -4 | . | 62* | -8
O=C(Nc1ccc(S(=O)(=O)N2CCCC2)cc1)c1cccs1 | -7 | 2 | 0 | 60* | -12
Cn1ccnc1SCC(=O)Nc1ccc(Oc2ccccc2)cc1 | -4 | -2 | -1 | 84* | -5
Cc1ccc(C(=O)NNC(=S)NC(=O)c2ccc(Cl)cc2Cl)cc1 | -3 | -1 | -1 | 76* | 0
O=C(Cc1ccc(Cl)cc1)OCc1nnc(-c2ccccc2)o1 | -2 | 3 | -1 | 60* | -3
Nc1nc(Nc2ccc(Cl)cc2)nc2ccccc12 | -3 | 0 | 4 | -9 | -3
COC(=O)CSc1nc2nc(C)c(Br)cc2[nH]1 | -9 | -1 | 0 | 73* | 4
O=C(CCN1C(=O)c2ccc([N+](=O)[O-])cc2C1=O)Nc1ccccc1C(=O)O | -7 | -7 | 0 | 16 | -6
C=CCNC(=S)NNC(=O)c1ccc(OCCC)cc1 | -5 | -2 | 0 | 5 | 3
CC1CCCN(C(=O)c2cn(-c3ccccc3)nc2-c2cccnc2)C1 (stereo not given) | -10 | -4 | 0 | . | .
COc1ccc(C(=O)NCCCN2CCOCC2)cc1S(=O)(=O)N1CCCc2ccccc21 | -3 | 0 | 0 | -13 | 4
SMILES | APOBEC3G inh | APOBEC3A inh | Tb MetRS inh | PHOSPHO1 block | pCIP destab
CCOC(=O)CSc1nnc(N)s1 | -7 | 4 | -1 | 90* | -16
CCS(=O)(=O)c1ccc(C(=O)NC2CC2)c(Cl)c1Cl | -6 | 1 | -1 | 60* | -2
O=C(Cc1ccccc1)NCC(=O)OCC(=O)c1ccc(F)cc1 | 12 | 7 | 0 | 22 | 8
c1coc(CSSCc2ccco2)c1 | -7 | 3 | 0 | . | .
CC(C)CNC(=O)C1(C)CCCN1Cc1ccccc1OC(F)F (stereo not given) | . | . | 0 | . | .
Cc1cc(C)n2nc(Sc3ncccc3[N+](=O)[O-])nc2n1 | -3 | -1 | 0 | 11 | -11
CN1CCN(C(=O)Nc2ccccc2)CC1 | -15 | 0 | -1 | 63* | -9
CCSc1ccc2nnc(-c3cccc(F)c3)n2n1 | 4 | 23 | 0 | 94* | -5
CC(C)[C@H](NC(=O)c1ccccc1Cl)C(=O)OCC(=O)NCc1ccc2c(c1)OCO2 | -8 | -4 | 0 | . | .
COc1ccccc1Nc1nc(-c2sc(NC(=O)c3ccccc3)nc2C)cs1 | -3 | 0 | 0 | 50 | -9
Cc1c(CN2CCC(n3nccc3NC(=O)C3CCOC3)CC2)[nH]c2ccccc12 (stereo not given) | -5 | -2 | 0 | 66* | -1
CC(=O)Nc1cc(ON=C(C)C)cc([N+](=O)[O-])c1 | -1 | -1 | -1 | 6 | -10
COc1cccc(NC(=O)CN2C(=O)NC(C)(c3ccc(C)cc3)C2=O)c1 (stereo not given) | 2 | 5 | -1 | -14 | -1
CCc1cc2c(SCC(=O)Nc3cc(C)on3)ncnc2s1 | 1 | 6 | -1 | 7 | -8
Cn1nc(C(F)(F)F)c2cc(C(=O)Nc3ccc(F)cc3)sc21 | -4 | -4 | 0 | 16 | 0
Cc1cc(O)c(/C=N/Nc2cccc(Cl)c2)c(=O)o1 | 25 | -3 | 0 | 101* | 5
COc1ccc(CN2CCC(n3nccc3NC(=O)C3CCCC3)CC2)cc1 | -3 | -1 | 0 | 61* | -10
COc1ccccc1CNS(=O)(=O)c1cc(CN2C(=O)c3cccnc3C2=O)ccc1OC | 4 | 5 | 0 | 27 | 5
CCc1nnc(NC(=O)CCC(=O)N2CCN(Cc3ccc(C)cc3C)CC2)s1 | -1 | -1 | 0 | 70* | -16
O=C(CCN1CCOCC1)NNC(=O)c1ccc(Cl)c([N+](=O)[O-])c1 | -6 | -2 | 3 | . | .
N/C(=N\OC(=O)c1cccc(F)c1)c1cccc([N+](=O)[O-])c1 | 0 | -2 | -1 | 14 | -10
CCCC(=O)Nc1c2c(nn1-c1ccc(C)cc1C)CSC2 | -3 | -6 | -1 | 72* | -5
CC(=O)NC(=S)NNC(=O)COc1ccc([N+](=O)[O-])cc1 | 20 | -3 | 0 | 67* | 3
CC(=O)Nc1ccc(C(=O)CSc2nc3ccccc3n2CC(=O)N2CCCC2)cc1 | -8 | -3 | -1 | 71* | -7
